High-throughput results deposited in PubChem by several laboratories.
The list is not random: actives were taken first. Their share in the collection is about 1.6%.
NR2E3 ag-1 = agonists of human nuclear receptor NR2E3; GST-NR2E3/biotin-RetCOR TR-FRET, 1536-well; inhibition of corepressor binding, % at 4.78 µM; Q9Y5X4; 320,000 compounds, 0.12% hits;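 active means percent inhibition above the cutoff of mean plus 3 SD of all tested compounds, set per screening campaign, cut at about 20% in these data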;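 further: 0% = DMSO wells and 100% = biotin wells as full block of FRET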
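Material: NR2E3–RetCOR corepressor complex / Amount: 1.35 nM GST-NR2E3 / Medium: Tris pH 7.5 / Compound: single nominal compound dose of 4.8 µM / Incubation: 5 h at 4 °C / Technique: TR-FRET, Eu(K)-anti-GST donor, streptavidin-D2 acceptor, ex 340, em 617/671 nm / Read-out basis: percent loss of FRET ratio relative to control wells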
PG9 Ab binder = PG9 antibody binding by small molecule; TR-FRET gp120-PG9 antibody binding; inhibition, % at 6.7 µM; 360,000 compounds, 0.43% hits; in the data active means inhibition above about 8.5%
VLA-4 inh = inhibition in a human VLA-4 binding assay; P13612; VLA-4 expressing cells, ligand binding flow cytometry; inhibition, % (about 7 µM as worked out from the volumes in the protocol); 330,000 compounds, 0.2% hits; in the data active means inhibition above about 50%
Rev-erbA mod = Rev-erb alpha (human) modulation | activity, % at 10 µM | 370,000 compounds, 0.79% hits | P20393 | Rev-erbα–FITC-DNA binding, fluorescence polarization, 90 min;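 active means activity above about 14%, limit read from the data; passing the limit was not always enough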;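 further: 0% = DMSO wells with 35 nM protein and 100% = DMSO wells with 750 nM protein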
Target sequence (P20393 whole entry, looked up): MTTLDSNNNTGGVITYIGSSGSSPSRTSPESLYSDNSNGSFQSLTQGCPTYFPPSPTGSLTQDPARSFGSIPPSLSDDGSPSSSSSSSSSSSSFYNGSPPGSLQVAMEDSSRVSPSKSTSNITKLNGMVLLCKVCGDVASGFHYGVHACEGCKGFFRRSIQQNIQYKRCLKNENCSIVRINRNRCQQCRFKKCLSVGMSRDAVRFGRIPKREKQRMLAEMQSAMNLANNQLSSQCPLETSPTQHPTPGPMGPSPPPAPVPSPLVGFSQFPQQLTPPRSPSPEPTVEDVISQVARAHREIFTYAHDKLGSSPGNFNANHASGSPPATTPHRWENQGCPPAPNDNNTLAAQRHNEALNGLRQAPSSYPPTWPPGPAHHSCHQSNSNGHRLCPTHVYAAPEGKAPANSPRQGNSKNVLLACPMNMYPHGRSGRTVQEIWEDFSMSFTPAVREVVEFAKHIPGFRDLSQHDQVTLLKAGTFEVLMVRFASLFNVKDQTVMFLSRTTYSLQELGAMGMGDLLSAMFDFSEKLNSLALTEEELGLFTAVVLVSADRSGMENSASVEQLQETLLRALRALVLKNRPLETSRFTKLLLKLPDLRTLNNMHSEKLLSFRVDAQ
NR2E3 ag-2 = activates human NR2E3 receptor. Q9Y5X4. CHO-S Gal4-NCOR/VP16-NR2E3 two-hybrid, luciferase. inhibition of corepressor binding, % at 3.98 µM. 360,000 compounds, 0.35% hits. AID 602229;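 active means inhibition above the mean of all tested compounds plus 3 SD, cut at about 70% in these data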;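 further: 0% = DMSO with NR2E3 transfected cells and 100% = cells lacking NR2E3 construct; higher means lower luciferase signal from less NR2E3 corepressor binding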
NR1D1 mod conf = Rev-erb alpha (human) modulation, hit confirmation | shares compounds with Rev-erbA mod | Rev-erb alpha FITC-DNA binding, fluorescence polarization, 90 min | activation, % at 25 µM | 3,000 compounds, 61% hits | AID 1259319;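 active means activation at or above a set limit, or at least 3 SD above the negative control mean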;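 further: 0% = 35 nM protein with DMSO and 100% = 750 nM protein high control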
RORg DNA counter = RORgamma DNA-binding activity, dose-response counter-screen | shares compounds with Rev-erbA mod | purified RORgamma protein-FITC-DNA binding, fluorescence polarization | IC50, µM | 910 compounds, 8% hits | AID 1259320;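 active means Compounds whose fitted half-maximal concentration for disrupting protein-DNA binding is below 10 micromolar; the record names Rev-erb in its text, so the target is in doubt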
* = called active by the depositor; i = inactive; x = not tested or not shown.

SMILES | NR2E3 ag-1 | PG9 Ab binder | VLA-4 inh | Rev-erbA mod | NR2E3 ag-2 | NR1D1 mod conf | others
Cc1cc2c(cc1S(=O)(=O)C(C)CC(=O)NCc1ccco1)OCC(=O)N2 (stereo not drawn) | 5.4 | -0.6 | 8.0 | -1.3 | 18.1 | x
CCOc1ccc(NC(=O)c2ccc3c(SCC(=O)O)c4c(nc3c2)CCCC4)cc1 | 3.1 | 0.6 | 6.3 | -4.3 | -1.6 | x
CCCCC(CC)COC(=O)c1ccc(Nc2nc(Nc3ccc(C(=O)OCC(CC)CCCC)cc3)nc(Nc3ccc(C(=O)OCC(CC)CCCC)cc3)n2)cc1 (stereo not drawn) | x | x | x | 7.2 | x | x
O=C(CN1C(=O)CCC1=O)NNc1ccc2ccccc2c1 | -3.0 | -3.4 | 11.7 | -2.6 | 31.4 | x
CC(C)(C)OC(=O)C1[C@H](O)C=CC[C@H]1S(=O)c1ccccc1 (stereo partly drawn) | x | x | x | 7.1 | x | x
COc1ccc(C)cc1NC(=O)CSc1nnc(-c2n[nH]c3c2CCC3)n1N | x | x | x | 1.2 | x | x
O=C(C1CCN(S(=O)(=O)c2cc(Cl)ccc2Cl)CC1)N1CCCC1 | 2.7 | -0.7 | -3.8 | 0.0 | 14.9 | x
Cc1nnc(NC(=O)c2c(-c3ccccc3)noc2C)s1 | 1.4 | -0.7 | -2.0 | -2.2 | 1.1 | x
COc1ccc(OC)c(-c2csc(NC(=O)c3ccc4c(c3)OCO4)n2)c1 | 3.3 | -1.9 | 5.2 | 48.8* | -45.4 | 50.6* | RORg DNA counter=i
COc1ccc2c(c1)CN1CN(Cc3ccc(F)cc3)S(=O)(=O)CC21 (stereo not drawn) | x | x | x | 3.3 | x | x
Cc1ccc(OCc2nnc(SCC(=O)Nc3ccc(OCc4ccccc4)cc3)n2-c2ccc(Cl)cc2)cc1 | x | x | x | -3.1 | x | x
CCCCC(=O)O[C@]1(C(=O)CO)CCC2C3CCC4=CC(=O)CC[C@]4(C)C3[C@@H](O)C[C@@]21C (stereo partly drawn) | x | x | x | 0.2 | x | x
CC(=O)c1sc(NC(=O)c2oc3ccc(F)cc3c2C)nc1C | x | 0.3 | -3.8 | 53.8* | -78.7 | 45.9* | RORg DNA counter=>40
CSc1nnc2c3ccccc3n(Cc3ccccc3)c2n1 | 1.8 | 1.0 | 49.2 | 21.7* | -1.0 | 24.0*
COc1ccc(-n2c(SCC(=O)Nc3ccc(OCc4ccccc4)cc3)nnc2-c2ccc(C)cc2)cc1 | x | x | x | -1.2 | x | x
Cc1nc2ccc(S(=O)(=O)NCC(=O)NCc3ccc(F)cc3)cc2s1 | x | x | x | 2.1 | x | x
COc1cc(NC(=O)CSc2nc3ccccc3cc2C)c(C(=O)O)cc1OC | 0.6 | -2.3 | 5.9 | -3.5 | -22.3 | x
O=C(CSc1ncnc2c(-c3ccc(Cl)cc3)nsc12)c1ccccc1 | 4.5 | 1.2 | -33.3 | 33.8* | -10.0 | 18.9*
O=C1c2ccccc2C(=O)N1CCC#Cc1ccc2cc(CCCO)oc(=O)c2c1 | x | 0.9 | 13.1 | 16.1* | 29.2 | 0.3
O=C(Nc1nnc(-c2ccc(Br)cc2)o1)c1cccc(N2C(=O)CCC2=O)c1 | 6.1 | -1.8 | -7.2 | 18.1* | 2.6 | 0.2
CCC(C)NC(=O)c1cccc(OCc2c(C)noc2C)c1 (stereo not drawn) | 5.0 | 0.0 | 6.4 | 3.0 | -1.2 | x
O=C(O)CCC(=O)Nc1ccc(N=Nc2ccccc2)cc1 | x | x | x | x | -7.6 | x
C=CCOc1ccc(C2C(C(=O)c3ccco3)=C(O)C(=O)N2c2nnc(C)s2)cc1 (stereo not drawn) | 4.7 | -0.3 | 6.2 | 6.2 | -36.3 | x
Cc1c(N=C2N=C(NC(=O)NC(C)(C)C)c3ccccc32)c(=O)n(-c2ccccc2)n1C | 3.4 | -3.6 | -10.1 | -0.2 | -2.8 | x
Brc1nc(-c2ccccc2)nc(-c2ccccc2)c1Br | 4.8 | -0.4 | 20.9 | 64.7* | -24.1 | 685.1* | RORg DNA counter=i
SMILES | NR2E3 ag-1 | PG9 Ab binder | VLA-4 inh | Rev-erbA mod | NR2E3 ag-2 | NR1D1 mod conf | others
Clc1ccc(Sc2cnc3ccccc3n2)cc1 | 5.7 | 6.2 | 3.0 | 31.5* | -13.9 | 29.5*
CC(NC(=O)c1ccccc1NC(=O)c1ccco1)c1ccccc1 (stereo not drawn) | 4.7 | 1.1 | 7.2 | 21.0* | -7.3 | 21.7*
COc1ccc(NC(=O)C2c3ccccc3OCC(=O)N2CC(F)(F)F)cc1 (stereo not drawn) | x | -1.4 | x | 1.2 | -4.5 | x
Cc1ccc2nc(NC(=O)c3ccc4ncsc4c3)sc2c1 | 1.2 | 0.6 | 7.2 | 34.2* | -241.6 | 23.9*
CSc1nnc2c3cc(F)ccc3n(Cc3ccccc3)c2n1 | -0.4 | 0.5 | 6.0 | 59.3* | -2.9 | 47.3* | RORg DNA counter=>40
CC(=O)c1sc(NC(=O)c2ccc(F)cc2)nc1-c1ccccc1 | 0.6 | 4.0 | 32.4 | 17.9 | -14.7 | x
CN(Cc1ccccc1)C(=O)c1cnc(Cc2c[nH]c3ccccc23)c(I)c1 | x | 0.8 | x | 16.3* | 22.7 | 3.0
CN1/C(=C\C=C2/C(=O)Oc3ccccc3C2=O)C(C)(C)c2ccccc21 | 0.2 | -1.7 | -317.7 | 58.8* | x | 53.4* | RORg DNA counter=>40
Cc1sc2nc(-c3ccco3)oc(=O)c2c1C | 3.7 | 3.6 | -7.2 | 3.4 | -1.4 | x
Cc1cc(=O)oc2cc(NC(=O)c3c(Cl)cnn3C)ccc12 | 0.6 | 0.9 | 3.5 | 20.9* | -60.8 | 5.3
CCCCNc1ccc2c3c(cccc13)C(=O)N(CCCC)C2=O | x | 1.6 | x | 108.4* | -1.4 | 127.8* | RORg DNA counter=>40
COc1cc(NC(=S)N(C)CCC#N)c(OC)cc1Cl | -5.0 | -0.9 | -8.8 | -8.1 | 20.1 | x
COC(=O)[C@]12C[C@H](CC(=O)NCC34CC5CC(CC(C5)C3)C4)C(=O)N(Cc3ccco3)C1=C[C@H](C(C)(C)C)O[C@@H]2C | x | x | x | -1.7 | x | x
COc1cc(C(=O)Nc2nc(-c3cc(C)ccc3C)c(C)s2)ccc1OCC(=O)Nc1ccc(F)cc1 | 2.7 | -0.2 | 7.8 | 71.2* | -31.0 | 48.8* | RORg DNA counter=>40
CC(=O)c1ccc(N2CCN(C(=O)CCCn3c(=S)[nH]c4cc5c(cc4c3=O)OCO5)CC2)cc1 | -2.0 | -1.9 | 1.6 | 24.9* | -15.5 | 16.9
CC1(C(=O)NS(=O)(=O)c2cccc(Cl)c2)CCN1C(=O)CC1CCCCC1 (stereo not drawn) | x | -1.8 | x | 16.4* | -16.5 | 3.5
CN(C)c1ccc(C#Cc2ccc3cc(CCCO)oc(=O)c3c2)cc1 | 0.5 | 1.5 | -19.8 | 28.5* | -71.4 | 5.6
Cc1cccc(-n2ncc3c2CCCC3NC(=O)c2cccs2)c1C (stereo not drawn) | x | -1.7 | x | -1.6 | 17.4 | x
O=C(O)CC(S)C(=O)O (stereo not drawn) | x | x | x | 0.2 | x | x
Nc1[nH]c(C(=O)c2ccc(Br)cc2)c(-c2ccncc2)c1C(=O)c1ccccc1 | x | -0.8 | x | -1.7 | x | x
Cc1ccc(-n2c(N)c(C#N)c(-c3ccccc3)c(C#N)c2=O)cc1 | -3.5 | 2.3 | 31.7 | 21.6* | -2.8 | 61.6* | RORg DNA counter=i
CCCC[C@@H]1CNCCN1CCCc1cc(OC)c(OC)c(OC)c1 | 3.8 | 2.0 | 0.3 | 2.0 | 11.6 | x
